Laboratory results from ChEMBL document CHEMBL1136799, “Design and synthesis of pyrrolidine-5,5'-trans-lactams (5-oxo-hexahydropyrrolo[3,2-b]pyrroles) as novel mechanism-based inhibitors of human cytomegalovirus protease. 4. Antiviral activity and plasma stability” (J Med Chem, 2003).

Key:
[1] = Compound was tested for its stability in human plasma; format: ADME, organism-based
Prothrombin [2] = target: T1, Prothrombin (Homo sapiens, UniProt P00734); assay: Concentration of compound required to inhibit thrombin
Vero = assay: Growth inhibition of cytomegalovirus in Vero cells; format: functional, Human betaherpesvirus 5
Acetylcholinesterase [3] = target: T2, Acetylcholinesterase (Homo sapiens, UniProt P22303); assay: Concentration of compound required to inhibit Acetylcholinesterase
T2 sequence (P22303 whole entry): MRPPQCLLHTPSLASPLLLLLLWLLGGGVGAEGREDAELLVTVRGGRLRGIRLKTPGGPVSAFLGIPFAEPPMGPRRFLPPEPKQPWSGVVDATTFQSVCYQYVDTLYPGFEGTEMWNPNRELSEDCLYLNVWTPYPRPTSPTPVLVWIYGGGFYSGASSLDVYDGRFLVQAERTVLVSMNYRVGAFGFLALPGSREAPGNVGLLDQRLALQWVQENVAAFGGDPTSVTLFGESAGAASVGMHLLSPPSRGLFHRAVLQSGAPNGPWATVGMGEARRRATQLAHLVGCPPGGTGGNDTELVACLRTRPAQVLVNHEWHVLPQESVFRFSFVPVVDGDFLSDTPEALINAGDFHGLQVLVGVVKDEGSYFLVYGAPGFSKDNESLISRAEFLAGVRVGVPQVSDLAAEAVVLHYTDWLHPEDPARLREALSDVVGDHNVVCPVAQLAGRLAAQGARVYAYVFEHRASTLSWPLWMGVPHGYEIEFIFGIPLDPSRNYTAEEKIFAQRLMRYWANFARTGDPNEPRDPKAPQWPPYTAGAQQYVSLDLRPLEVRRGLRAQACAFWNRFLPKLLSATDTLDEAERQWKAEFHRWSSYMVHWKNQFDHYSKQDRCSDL

[4] = target: T3, Capsid scaffolding protein (Human cytomegalovirus (strain AD169) (HHV-5) (Human herpesvirus 5), UniProt P16753); assay: Potency against human cytomegalovirus protease in HCMV pNA assay; parameters: species or system Human herpesvirus 5 strain AD169
T3 sequence (P16753 whole entry): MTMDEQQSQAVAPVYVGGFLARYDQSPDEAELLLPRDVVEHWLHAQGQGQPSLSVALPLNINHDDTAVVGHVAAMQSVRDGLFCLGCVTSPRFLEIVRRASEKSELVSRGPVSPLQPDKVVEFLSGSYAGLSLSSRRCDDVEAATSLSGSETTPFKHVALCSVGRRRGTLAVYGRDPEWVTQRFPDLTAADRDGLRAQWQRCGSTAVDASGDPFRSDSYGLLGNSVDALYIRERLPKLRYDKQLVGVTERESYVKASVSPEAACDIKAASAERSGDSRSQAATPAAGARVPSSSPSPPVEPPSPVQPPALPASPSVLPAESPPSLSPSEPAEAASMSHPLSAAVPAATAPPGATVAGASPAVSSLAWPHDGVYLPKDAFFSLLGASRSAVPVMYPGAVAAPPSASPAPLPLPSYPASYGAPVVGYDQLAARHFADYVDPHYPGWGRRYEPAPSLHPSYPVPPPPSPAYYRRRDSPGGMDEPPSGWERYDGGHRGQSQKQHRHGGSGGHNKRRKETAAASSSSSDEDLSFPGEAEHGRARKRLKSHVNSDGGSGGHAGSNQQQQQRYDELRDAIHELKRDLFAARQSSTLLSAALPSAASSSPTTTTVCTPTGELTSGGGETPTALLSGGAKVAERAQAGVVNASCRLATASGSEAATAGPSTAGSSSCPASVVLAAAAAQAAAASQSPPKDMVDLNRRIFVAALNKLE

[5] = Concentration of compound required to inhibit elastase
[6] = target: T3, Capsid scaffolding protein; assay: Inhibition of human cytomegalovirus protease in HCMV pNA assay.; parameters: species or system Human herpesvirus 5 strain AD169
Human betaherpesvirus 5 [7] = assay: Concentration required to inhibit human cytomegalovirus HCMV-AD169 in ELISA assay
Human betaherpesvirus 5 [8] = assay: as above; remark: listed apart in the source
Human betaherpesvirus 5 [9] = assay: Concentration required to inhibit human cytomegalovirus HCMV-AD169 in antiviralplaque reduction assay; format: functional, organism-based
[10] = C max in guinea pig; format: ADME, organism-based, Cavia porcellus; details: in vivo
[11] = Steady state distribution value in guinea pig; format: ADME, organism-based, Cavia porcellus; details: in vivo, read-out: Vdss
How it was run: (§1)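 Guinea-pig pharmacokinetics after intravenous dosing, with plasma clearance, volume of distribution and half-life. Drug levels were also measured in brain and vitreous humor.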

Cavia porcellus [12] = organism: Cavia porcellus; assay: AUC 0-t in guinea pig; format: ADME, organism-based, Plasma; details: in vivo
Acetylcholinesterase [13] = target: T2, Acetylcholinesterase; assay: Concentration required to inhibit Acetylcholinesterase
[14] = T max in dog; format: ADME, organism-based, Canis lupus familiaris; details: in vivo
Prothrombin [15] = target: T1, Prothrombin; assay: Concentration required to inhibit thrombin
Cavia porcellus [16] = organism: Cavia porcellus; assay: AUC 0-inf in guinea pig; format: ADME, organism-based, Plasma; parameters: time infinity; details: in vivo
[17] = C max in dog; format: ADME, organism-based, Canis lupus familiaris; details: in vivo
[18] = T 1/2 in dog; format: ADME, organism-based, Canis lupus familiaris; details: in vivo
How it was run: (§2)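 Dog pharmacokinetics after intravenous administration, with plasma clearance, volume of distribution and half-life derived from plasma drug levels.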

[19] = T max in guinea pig; format: ADME, organism-based, Cavia porcellus; details: in vivo
[20] = Steady state distribution value in dog; format: ADME, organism-based, Canis lupus familiaris; details: in vivo, read-out: Vdss; how it was run: as §2
Canis familiaris [21] = organism: Canis familiaris; assay: AUC 0-inf in dog; format: ADME, organism-based, Canis lupus familiaris, Plasma; parameters: time infinity; details: in vivo
[22] = T 1/2 in guinea pig; format: ADME, organism-based, Cavia porcellus; details: in vivo; how it was run: as §1
[23] = Clearance value in dog; format: ADME, organism-based, Canis lupus familiaris; details: in vivo; how it was run: as §2
[24] = Concentration required to inhibit elastase
[25] = Clearance value in guinea pig; format: ADME, organism-based, Cavia porcellus; details: in vivo; how it was run: as §1
Canis familiaris [26] = organism: Canis familiaris; assay: AUC 0-t in dog; format: ADME, organism-based, Canis lupus familiaris, Plasma; details: in vivo
[27] = Bioavailability in dog; format: ADME, organism-based, Canis lupus familiaris; details: in vivo
How it was run: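 Oral bioavailability in dog, set against intravenous administration in the same study.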

Structure (SMILES)	half-life [1]	CCID50 (Vero)	Ki [4]	IC50 [6]	IC50 (Human betaherpesvirus 5 [8])	IC50 (Human betaherpesvirus 5 [9])	further results
CC(C)c1ccc(NC(=O)N2CCC[C@H]2C(=O)N2CC[C@H]3[C@H]2[C@H](C)C(=O)N3C(=O)[C@@H]2[C@H](C)[C@@H]2C)cc1	6 h	219 µM	16 nM	300 nM	–	–	IC50 (Prothrombin [2]): > 200000 nM; IC50 (Acetylcholinesterase [3]): > 100000 nM; IC50 [5]: > 10000 nM; IC50 (Human betaherpesvirus 5 [7]): 10000 nM
CC(C)c1ccc(NC(=O)N2CCC[C@H]2C(=O)N2CC[C@H]3[C@H]2[C@H](C)C(=O)N3C(=O)C2CC2)cc1	0.5 h	274 µM	2 nM	200 nM	31000 nM	–	–
CC(C)c1ccc(NC(=O)N2CCC[C@H]2C(=O)N2CC[C@H]3[C@H]2[C@H](C)C(=O)N3c2nc3cccnc3s2)cc1	8 h	<31 µM	21 nM	290 nM	3600 nM	–	–
CC(C)c1ccc(NC(=O)N2CCC[C@H]2C(=O)N2CC[C@H]3[C@H]2[C@H](C)C(=O)N3c2nc3ccc(CO)cc3s2)cc1	> 20 h	125 µM	40 nM	310 nM	520 nM	–	–
CC(C)c1ccc(NC(=O)N2CCC[C@H]2C(=O)N2CC[C@H]3[C@H]2[C@H](C)C(=O)N3c2nccs2)cc1	> 24 h	280 µM	446 nM	1500 nM	–	> 30000 nM	–
CC(C)c1ccc(NC(=O)N2CCC[C@H]2C(=O)N2CC[C@H]3[C@H]2[C@H](C)C(=O)N3c2nc3ccc(OC(F)(F)F)cc3s2)cc1	11 h	>500 µM	20 nM	460 nM	5300 nM	–	–
COc1ccc(C)c2sc(N3C(=O)[C@@H](C)[C@@H]4[C@@H]3CCN4C(=O)[C@@H]3CCCN3C(=O)Nc3ccc(C(C)C)cc3)nc12	> 24 h	126 µM	–	1100 nM	–	17400 nM	–
CCOC(=O)c1ccc2nc(N3C(=O)[C@@H](C)[C@@H]4[C@@H]3CCN4C(=O)[C@@H]3CCCN3C(=O)Nc3ccc(C(C)C)cc3)sc2c1	9 h	>500 µM	7.4 nM	350 nM	5100 nM	–	–
CC(C)c1ccc(NC(=O)N2CCC[C@H]2C(=O)N2CC[C@H]3[C@H]2[C@H](C)C(=O)N3c2nc3ccc([N+](=O)[O-])cc3s2)cc1	24 h	128 µM	25 nM	390 nM	–	8700 nM	–
COc1ccc2nc(N3C(=O)[C@@H](C)[C@@H]4[C@@H]3CCN4C(=O)[C@@H]3CCCN3C(=O)Nc3ccc(C(C)C)cc3)sc2n1	9 h	>500 µM	–	870 nM	–	31000 nM	–
CC(C)c1ccc(NC(=O)N2CCC[C@H]2C(=O)N2CC[C@H]3[C@H]2[C@H](C)C(=O)N3c2ccc([N+](=O)[O-])cc2)cc1	> 24 h	69 µM	–	8700 nM	–	> 70000 nM	–
CC(C)c1ccc(NC(=O)N2CCC[C@H]2C(=O)N2CC[C@H]3[C@H]2[C@H](C)C(=O)N3c2nc3ccccc3s2)cc1	> 24 h	>500 µM	10 nM	180 nM	–	5000 nM	Cmax [10]: 32000 ng/mL; Vd [11]: 1.6 L/kg; AUC 0-t (Cavia porcellus [12]): 2210 ng/mL/h; IC50 (Acetylcholinesterase [13]): > 100000 nM; Tmax [14]: 4.8 min; IC50 (Prothrombin [15]): > 200000 nM; AUC 0-infinity (Cavia porcellus [16]): 2230 ng/mL/h; Cmax [17]: 5480 ng/mL; half-life [18]: 1.5 h; Tmax [19]: 4.8 min; Vd [20]: 0.8 L/kg; AUC 0-infinity (Canis familiaris [21]): 9750 ng/mL/h; half-life [22]: 1 h; clearance [23]: 8 mL/min/kg; IC50 [24]: > 10000 nM; clearance [25]: 60 mL/min/kg; AUC 0-t (Canis familiaris [26]): 9660 ng/mL/h; bioavailability [27]: 29%
